For 93 compounds, activation results are on record in PubChem BioAssay AID624038 (The Scripps Research Institute Molecular Screening Center, 2012).

The campaign covered roughly 360,000 compounds. About 1,100 (0.31%) were called active. Many of the other results were omitted from the sample, so actives are more common in it than they were. Unmarked numbers belong to inactive results.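 Rule for the calls: active = activation above the run cutoff, the mean activation of all test compounds plus 3 SD (cut at about 18% in these data); inactive = the rest.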

Sequence of Muscarinic acetylcholine receptor M5 (Homo sapiens) (P08912 whole entry, looked up): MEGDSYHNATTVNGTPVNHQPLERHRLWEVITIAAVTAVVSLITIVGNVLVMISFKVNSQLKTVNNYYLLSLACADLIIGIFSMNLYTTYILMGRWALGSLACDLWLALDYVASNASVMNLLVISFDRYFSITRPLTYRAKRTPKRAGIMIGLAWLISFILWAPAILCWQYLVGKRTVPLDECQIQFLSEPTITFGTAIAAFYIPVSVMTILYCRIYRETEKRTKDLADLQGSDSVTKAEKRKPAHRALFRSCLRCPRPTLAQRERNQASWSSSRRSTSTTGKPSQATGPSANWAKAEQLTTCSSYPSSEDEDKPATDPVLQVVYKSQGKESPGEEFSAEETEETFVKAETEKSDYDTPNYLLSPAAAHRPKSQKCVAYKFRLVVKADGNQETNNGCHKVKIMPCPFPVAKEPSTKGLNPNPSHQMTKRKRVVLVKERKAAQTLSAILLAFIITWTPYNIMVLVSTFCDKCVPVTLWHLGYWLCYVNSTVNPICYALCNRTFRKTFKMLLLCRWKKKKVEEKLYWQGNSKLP

The target of the experiment is Muscarinic acetylcholine receptor M5 (Homo sapiens) (UniProt P08912). As to the kind of experiment: human M5 muscarinic receptor positive allosteric modulators, primary screen, CHO-K1 cells, Fluo-8 calcium fluorescence (AID 624038). Conditions: CHO-K1 hM5, Fluo-8 calcium, ACh EC20 PAM; at 3 µM; active compounds read high; 0% = ACh EC20, 100% = ACh EC100. The gist of the method:
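system = human M5 receptor in CHO-K1 cells | reagent = EC20 acetylcholine as agonist stimulus | compound dosing = single-point, 3 µM nominal | incubation = Fluo-8 loading 80 min at 37 °C plus 30 min room temperature | detection = Fluo-8 calcium dye fluorescence, kinetic read | benchmarks = low control EC20 acetylcholine (0%), high control EC100 acetylcholine (100%)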
Regarding `O=C(OC12CC3CC(CC(C3)C1)C2)c1ccc(NCc2cc(O)ccc2O)cc1`, the activation is 21.9% (active).
The value for `Cc1cccn2c(=O)c3cc(C#N)c(=O)n(CCCN4CCOCC4)c3nc12` was -0.36%.
As to `Cc1ccc(C(c2sc3nc(C)nn3c2O)N2CCN(c3ccc(F)cc3)CC2)cc1` (stereo not drawn), the activation is 42.2% (active).
Consider `Cc1ccc(OCC(=O)N2CCN(S(=O)(=O)c3ccc(Cl)s3)CC2)cc1C`, for which the activation is 6.01%.
The value for `COCCNC(=O)C1CCN(C(=O)C2CC(=O)N(c3ccc(C)cc3)C2)CC1` (stereo not drawn) was 19.9% (active); that for `C=CC[C@@H](CC(=O)N[C@@H](CO)Cc1ccccc1)C(=O)N[C@H](COC(=O)[C@H](CC=C)CC(=O)OC(C)(C)C)Cc1ccccc1` was 12.5%.
With `O=C(COC(=O)/C=C/c1ccc(OC(F)F)cc1)NC1CCCCC1`, the activation was -3.38%.
As for `Cc1cc(C)n(-c2nnc(N3CCN(c4ccccc4)CC3)nn2)n1`, the activation is -0.36%.
With `COC(=O)CNC(=O)c1ccccc1F` the figure was 22.4% (active); with `CCC(C(=O)N1CCN(S(=O)(=O)c2sc(C(=O)O)c(C)c2C(=O)O)CC1)c1ccccc1` (stereo not drawn), 5.73%; with `CCCCN(CC)CCNC(=O)c1[nH]c(C)c(C(C)=O)c1C`, -11.2%.
With `C[C@H]1COC(=O)[C@H](CC(=O)OC(C)(C)C)C/C=C\C[C@@H](CC(=O)N[C@H](CO)Cc2ccccc2)C(=O)N1` the figure was 20.5% (active); with `O=C(c1ccco1)N1CCN(CCOc2ccccc2)CC1`, 2.94%; with `COc1ccc(OC)c(S(=O)(=O)NCCC(C)C)c1`, 3.29%.
As for `COC(=O)c1sc(SC)c(S(=O)(=O)C(C)C)c1N/N=C(\C#N)S(=O)(=O)c1ccccn1`, the activation was 3.1%.
Consider `CCOC(=O)c1cnc(-n2nc(C)cc2C)nc1NNc1cc(C)nc(-c2ccccc2)n1`, for which the activation is 0.83%.
The value for `Cc1nn(C)c(C(=O)NNC(=S)NC2CCCCC2)c1Cl` was -3.58%.
Consider `Cc1nn(Cc2ccc(Cl)c(Cl)c2)c(C)c1NC(=O)c1cc(C2CC2)on1`, for which the activation is -11.4%.
For the compound `O=C(CCN1C(=O)[C@@H]2Cc3ccccc3CN2C1=O)NCCc1ccccc1`, the activation was -2.71%.
The value for `CC(C)C(=O)Nc1ccc2c(c1)oc1ccccc12` was -7.04%.
Regarding `NC1=C([N+](=O)[O-])C(c2ccccc2)C2=C(CCCC2=O)O1` (stereo not drawn), the activation is 23.6% (active).
Take `CCC1CCCCN1CCNC(=O)c1[nH]c(C)c(C(C)=O)c1C` (stereo not drawn): the activation was 20.7% (active).
The value for `CCCCNC(=O)N(O)C1N(/N=C/c2ccccc2O)C(=S)SC1(C)C` (stereo not drawn) was -0.6%; that for `Cc1c(C(=O)NCC2CC2)sc(=O)n1Cc1cccc(F)c1` was 2.84%.
With `Oc1c(C(c2cccs2)N2CCN(c3ccc(F)cc3)CC2)sc2ncnn12` (stereo not drawn) the figure was -5.38%.
With `COc1ccc(C(C(=O)NC2CCCCC2)N(C(=O)c2snc(C(N)=O)c2N)c2ccccc2OC)cc1` (stereo not drawn) the figure was -2.86%; with `Cn1ncc2c(Nc3cccc4ccccc34)ncnc21`, 43.5% (active).
For the compound `Cc1cc(C)nc(SCc2nnc(SCC(=O)Nc3ncc(C)s3)n2Cc2ccco2)n1`, the activation was -4.62%.
The value for `COc1ccc(OC)c(S(=O)(=O)Nc2c(C)nn(C)c2C)c1` was 18.8% (active); that for `CC(NCc1cccs1)C(=O)Nc1cc(Cl)cc(Cl)c1` (stereo not drawn) was -6.98%.
The value for `Cc1cc(NS(=O)(=O)c2ccc(NC(=O)c3cccc(OC(F)F)c3)cc2)nc(C)n1` was 1.34%; that for `CCOc1ccc(N(C)S(=O)(=O)c2cnc[nH]2)cc1` was 11.8%; that for `Cc1cccc(C(=O)NC2CCN(CC(=O)Nc3cccc(Cl)c3)CC2)c1` was -2.77%.
With `CCCC1=Nc2cc(C(=O)NCc3ccco3)ccc2Sc2ccccc21` the figure was 19.8% (active); with `CC(NC(=O)C(=O)N/N=C/c1ccc(Cl)cc1)c1ccccc1` (stereo not drawn), -5.3%; with `O=C(COC(=O)/C=C/c1nc2ccccc2s1)Nc1ccccc1Oc1ccccc1`, 1.93%.
In the case of `CCOC(=O)C1CCCN(C(=O)c2ccc(C)c(F)c2)CC1` (stereo not drawn), the activation was 0.17%.
With `Cn1nccc1NC(=O)CC(CC(=O)O)c1ccccc1` (stereo not drawn) the figure was -3.88%; with `O=C(Cc1ccccc1Cl)N1CCN(c2ccccn2)CC1`, -0.15%; with `Cc1c(C(=O)Nc2cccc(-c3nnc4n3CCCCC4)c2)oc2ccccc12`, -11.2%.
With `CCOc1ccc(CCNC(=O)C(CC)n2nc(C)n3c(cc4sccc43)c2=O)cc1OCC` (stereo not drawn) the figure was -4.37%.
The value for `COc1ccc(OCc2cccc(C(=O)N3CCCC3)c2)cc1` was 19.1% (active); that for `CC(C)CN(C(=O)CSc1nncn1C)C1CCS(=O)(=O)C1` (stereo not drawn) was 11.7%; that for `O=C(Nc1cc(S(=O)(=O)N2CCOCC2)ccc1OCC(F)(F)F)c1ccc(N2CCCC2=O)cc1` was -1.35%.
As for `Cc1nc2sc(C(c3ccco3)N3CCOCC3)c(O)n2n1` (stereo not drawn), the activation was 20.1% (active).
`Cc1noc(/C=C/c2ccco2)c1S(=O)(=O)N1CCC(C(=O)N2CCc3ccccc32)CC1`: the activation is -9.2%.
With `CN(C)/C(=N\OC(=O)c1ccccc1)c1nonc1N` the figure was -4.7%.
With `CC(=O)c1cnn(-c2cc(Oc3ccc(F)cc3)ncn2)c1C` the figure was 0.64%; with `CCOc1ccccc1NC(=O)NC1CCCCCCC1`, -0.6%.
With `C=CCOC(=O)c1ccccc1C(=O)OCC=C` the figure was 0.16%.
In the case of `COc1ccc(COC(=O)N/N=C(\C)CC(=O)Nc2ccc(Cl)cc2)cc1`, the activation is -3.42%.
With `C=CCN1C(=O)c2ccc(C(=O)N3CCC(C(=O)OCC)CC3)cc2C1=O` the figure was 44.4% (active); with `CCn1c(CNC(=O)c2ccco2)nnc1SCC(=O)Nc1cccc(F)c1`, -8.95%.
With `CCC1CCCCN1CCNS(=O)(=O)c1ccc2c(c1)CCN2C(C)=O` (stereo not drawn) the figure was 2.47%.
With `CCOc1ccc(N2C(=O)CC(N(CCc3ccc(OC)c(OC)c3)C(=S)Nc3ccccc3)C2=O)cc1` (stereo not drawn) the figure was 21.9% (active); with `CCOc1ccc(S(=O)(=O)N2CCCC(C(=O)N3CCC(C(N)=O)CC3)C2)cc1Cl` (stereo not drawn), 5.31%.
As to `O=C1COc2ccc(C(=O)COC(=O)c3ccccc3Cl)cc2N1`, the activation was -8.98%.
As to `CCC1=[N+]([O-])C(C)(/C(C)=N\O)N(O)C1(C)C` (stereo not drawn), the activation is 3.88%.
With `Cc1ccc(CNC(=O)CCN2C(=O)[C@@H]3Cc4ccccc4CN3C2=O)cc1` the figure was -3.61%; with `CCc1c(C)sc(NC(=O)c2cccs2)c1C(N)=O`, -8.58%; with `COc1ccc(C(C(=O)NC2CCCCC2)N(C(=O)CCl)c2ccccc2Cl)cc1` (stereo not drawn), 28.1% (active).
The value for `CSCC(=O)N1CCCC(C(=O)c2cc(F)ccc2F)C1` (stereo not drawn) was -4.39%.
The value for `Cc1ccc(C(C)(C)C)c(OCCCCN2CCCC2)c1` was -4.25%; that for `Cc1cc(N2CCCC2)ccc1NC(=O)COc1ccc(Cl)cc1` was -6.11%.
Regarding `CCN(CC)C(=O)CN(c1cccc(OC)c1)S(=O)(=O)c1ccc(C)cc1`, the activation was 24% (active).
With `CCN(CC)c1ccc(C2C3CCCCC3(O)CCN2CC(=O)Nc2ccccc2)cc1` (stereo not drawn) the figure was -6.54%.
The value for `O=C(COC(=O)c1ccco1)Nc1ccc(Cl)cn1` was 4.61%; that for `CN(Cc1ccccc1)C(=O)C(=O)c1cn(CC(=O)N2CCCC2)c2ccccc12` was -2.13%; that for `COc1ccc2c(-c3ccccc3)cc(SCC(=O)N(C)C3CCS(=O)(=O)C3)nc2c1` (stereo not drawn) was -0.41%.
With `COc1ccccc1-n1c(SCC(=O)O)nc2sc3c(c2c1=O)CCC3` the figure was 1.79%.
Turning to `Cc1ccc(S(=O)(=O)N(C)C)cc1NC(=O)CN1c2cccc3cccc(c23)S1(=O)=O`, the activation is -2.16%.
The value for `Cc1ccc(Br)c(NS(=O)(=O)c2cccc(C(=O)N3CCNC(=O)C3)c2)c1` was -1.57%; that for `CC1CN(CCCOc2ccccc2-c2ccccc2)CC(C)O1` (stereo not drawn) was 0.63%; that for `O=c1c2cc(-c3ccccc3)sc2nc2n1N=C(c1cccs1)CS2` was 9.65%.
As for `Cc1c(-c2cccc(Cl)c2)nc2ccccc2c1C(=O)OCC(=O)N(C)C1CCS(=O)(=O)C1` (stereo not drawn), the activation is 20.2% (active).
The value for `C=CCn1c(=S)[nH]c2scc(-c3ccco3)c2c1=O` was -1.04%; that for `CCOc1ccc(C(=O)NC2CCN(C(=O)Nc3ccccc3OC)CC2)cc1` was 19.6% (active).
With `S=C(Nc1ccc(Br)cc1Cl)N1CCC2(CC1)OCCO2` the figure was -0.18%; with `CCN(C[C@H]1N[C@@](CC)(C(=O)OC)[C@H]2C(=O)N(C)C(=O)[C@@H]12)C(=O)Nc1ccc(F)cc1`, -0.26%.
Turning to `COC(c1ccccc1)c1nnc(CCC(=O)N2CCN(CCOc3ccccc3)CC2)o1` (stereo not drawn), the activation is 20% (active).
With `CSc1ccc(C(=O)C2CCCN(C(=O)c3ccc(C)nc3)C2)cc1` (stereo not drawn) the figure was -1.27%.
With `O=C(NC1CCN(C(=S)NCc2ccco2)CC1)c1ccc(F)cc1` the figure was -4.46%; with `COc1ccc(NC(=O)C(C)SCc2ccccc2)cc1` (stereo not drawn), 3.94%; with `O=C(NCc1ccccc1)C1c2ccccc2OCC(=O)N1C1CC1` (stereo not drawn), 6.75%.
The value for `Cc1cc(C)n(-c2ccc3nncn3n2)n1` was 0.99%; that for `COC(=O)c1ccc(C)c(NC(=O)C2CC(=O)N(C3CCCC(C)C3C)C2)c1` (stereo not drawn) was 0.01%; that for `O=C(Nc1ccc(Cl)cn1)Nc1cccs1` was 29.7% (active).
For the compound `CC(NC(=O)C(=O)Nc1nccs1)c1ccccc1` (stereo not drawn), the activation is 20.9% (active).
With `COCCNC(=O)c1onc(CSc2cccc(C)c2)c1C(=O)O` the figure was -3.85%; with `CC(C)(C)OC(=O)C[C@@H]1C/C=C\C[C@H](CC(=O)N[C@@H](CO)Cc2ccccc2)C(=O)N[C@H](Cc2ccccc2)COC1=O`, -0.44%.
With `O=C(NC(=S)N1CCCCC1c1cccnc1)c1ccccc1` (stereo not drawn) the figure was 5.16%; with `CCCCNC(=O)c1ccccc1NC(=O)C1=C(C)OCCS1`, -4.46%; with `Cc1ccc(C(c2sc3nc(C)nn3c2O)N2CCN(c3ccccc3)CC2)cc1` (stereo not drawn), 5.14%.
